Compound activity as filed in PubChem BioAssay.
UCH37 inh: human UCH37 deubiquitinating enzyme inhibition; purified proteasome/UCH37, Ub-AMC cleavage fluorescence; Q9Y5K5; 330,000 compounds, 0.33% hits; inhibition, % (concentration not given with the values);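 active = mean inhibition over replicate wells above about 20%, limit read from the data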;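 note: 0% = compound-free wells with enzyme and 100% = wells lacking proteasome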
Target sequence (Q9Y5K5 whole entry, looked up): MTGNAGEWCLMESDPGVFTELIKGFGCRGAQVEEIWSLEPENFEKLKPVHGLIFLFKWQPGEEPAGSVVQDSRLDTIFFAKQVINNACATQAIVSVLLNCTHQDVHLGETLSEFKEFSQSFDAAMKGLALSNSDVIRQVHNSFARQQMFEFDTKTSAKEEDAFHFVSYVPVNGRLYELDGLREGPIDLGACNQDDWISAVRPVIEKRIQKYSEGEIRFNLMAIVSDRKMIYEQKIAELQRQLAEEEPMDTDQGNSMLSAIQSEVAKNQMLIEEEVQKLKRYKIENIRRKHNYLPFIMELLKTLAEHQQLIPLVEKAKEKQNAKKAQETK
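System: Proteasome-associated human UCH37 deubiquitinase; Input: 0.15 nM proteasome in added enzyme buffer; Also added: Ub-AMC substrate from 1 µM stock; Incubation: 30 min compound-proteasome preincubation then 25 min substrate reaction, room temperature; Detection: fluorescence, ex 355 nm, em 460 nm; Read-out: % inhibition of Ub-AMC cleavage fluorescence; Benchmarks: no-proteasome and no-compound wells.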
Tb MetRS inh: blocks T. brucei methionyl-tRNA synthetase activity; purified T. brucei MetRS, ATP depletion, Kinase-Glo luminescence; inhibition, % at 11.9 µM; 360,000 compounds, 0.4% hits; AID 624268;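 active = inhibition above a per-plate cutoff of the control wells' mean inhibition plus 3 SD, cut at about 5.5% in these data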;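 note: 0% = DMSO wells median and 100% = median of wells with control inhibitor compound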
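Material: T. brucei methionyl-tRNA synthetase, purified; reagent: substrates ATP, L-methionine and bulk Escherichia coli tRNA; dosing: 11.9 µM single point; timing: 15 min plus 2 h at 25 °C; detection: luminescence of leftover ATP; evaluation: % inhibition; control set: DMSO-only wells as low control; replicates: singlicate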
ATG4B inh: ATG4B (human) cysteine protease inhibition; AID 504462; ATG4B cleavage of LC3-PLA2, NBD-HPC fluorescence, 1 h; 340,000 compounds, 0.51% hits; Q9Y4P1; inhibition, % at 8.33 µM; in the data active = inhibition above about 40%
Target sequence (Q9Y4P1 whole entry, looked up): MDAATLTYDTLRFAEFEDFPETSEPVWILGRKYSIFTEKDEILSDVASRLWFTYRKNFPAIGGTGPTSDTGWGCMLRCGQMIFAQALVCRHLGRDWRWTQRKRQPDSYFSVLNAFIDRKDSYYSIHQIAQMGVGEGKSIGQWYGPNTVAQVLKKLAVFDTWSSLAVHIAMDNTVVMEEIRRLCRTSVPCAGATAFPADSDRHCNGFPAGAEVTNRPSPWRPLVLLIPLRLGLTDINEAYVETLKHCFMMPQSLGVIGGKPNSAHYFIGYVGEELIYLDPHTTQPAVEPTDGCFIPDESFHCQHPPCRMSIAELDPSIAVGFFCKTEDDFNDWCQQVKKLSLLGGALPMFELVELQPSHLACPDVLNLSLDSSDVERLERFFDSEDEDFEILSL
Rin1-Abl PPI inh: human Rin1-Abl interaction inhibition. TR-FRET Rin1/Abl binding, biochemical. 360,000 compounds, 0.4% hits. AID 588664. inhibition, % at 7.35 µM. P00519+Q13671; in the data active = inhibition above about 5%, passing the limit was not always enough
Rin1-Abl confirm: Rin1-Abl interaction inhibition confirmation | inhibition, % at 7.35 µM | shares compounds with Rin1-Abl PPI inh | 1,300 compounds, 49% hits | TR-FRET Rin1-Abl binding, purified proteins
GFP quench-1: quenches GFP fluorescence, counter-screen for Rin1-Abl inhibitors. shares compounds with Rin1-Abl PPI inh. inhibitors/quenchers counterscreen. inhibition, % at 6.75 µM. 1,300 compounds, 8.5% hits;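 note: ABL1-eGFP fusion protein alone without its partner RIN1-SBP; 0% = protein with vehicle and 100% = wells lacking protein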
GFP quench dose: quenches GFP in dose response, Rin1-Abl counter-screen; shares compounds with Rin1-Abl PPI inh; GFP fluorescence interference/quenching counterscreen; IC50, µM; 230 tested, under 10 active; AID 602182; call rule not given here;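 note: ABL1-eGFP fusion protein alone without its RIN1 binding partner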
GFP quench-2: GFP quenching artifact for Rin1-Abl inhibitor hits; shares compounds with Rin1-Abl PPI inh; GFP fluorescence quenching counterscreen, biochemical; IC50, µM; 25 tested, under 10 active; AID 602397; call rule not given here
Starred values were filed as active, the others as inactive; x = no result shown. Rows were chosen to be rich in hits. Some 1.4% of all compounds tested hit in one or more screens of this group. Cut-off read from the data, not from the text of the source, unless noted: active = inhibition above about 6.5%; inactive = the rest.

SMILES	UCH37 inh	Tb MetRS inh	ATG4B inh	Rin1-Abl PPI inh	Rin1-Abl confirm	GFP quench-1	others
Cc1cccc(N=Nc2ccc(O)c3ncccc23)c1	8.5	-0.3	3.5	6.9*	6.5*	4.5
Cc1ccccc1C(=O)NC(C(N)=O)P(=O)(OC(C)C)OC(C)C (stereo not given)	0.4	2.0	1.2	-0.3	x	x
NC(=O)c1cc(-c2ccccc2)nc(Oc2ccccc2)n1	2.9	-1.7	-8.0	10.5*	1.9	0.7
NC(=O)C1(c2ccccc2)CCOCC1	4.1	-0.7	0.9	-4.0	x	x
CCN(CC)S(=O)(=O)c1ccc(N2CCOCC2)c(NC(=O)CN2C(=O)NC3(CCCC3)C2=O)c1	-3.3	-0.1	-40.6	1.8	x	x
CN(C(=O)c1ccc(NC(=O)Cc2ccc(NC(=O)C3CCN(C(=O)c4ccccc4)CC3)cc2)cc1)C1CC1	0.9	0.1	4.2	77.2*	79.3*	-0.8	GFP quench dose=>67.5;GFP quench-2=>67.5
O=C(c1ccc(Cl)c([N+](=O)[O-])c1)N(Cc1ccccc1)C1CCS(=O)(=O)C1 (stereo not given)	-2.0	-0.1	3.4	-3.2	x	x
COc1cccc2c3cccc(OC)c3c3[nH]cnc3c12	x	-0.3	-11.3	33.2*	28.5*	0.5	GFP quench dose=>67.6
Cc1cc(=O)oc2c(C)c(OCC(=O)N3CCN(C(=O)C4COc5ccccc5O4)CC3)ccc12 (stereo not given)	-36.0	-0.2	-11.1	10.0*	5.6	-2.4
CCOC(=O)c1ccc(NC(=O)N2CCN(c3ccccc3OC)CC2)cc1	5.1	-0.4	-15.5	9.4*	16.0*	0.0
CC(=O)c1cccc(OCc2cc(C(=O)N3CCC(N4CCCCC4)CC3)no2)c1	-1.7	-0.6	-5.5	9.9*	6.3	-0.5
CCOc1ccc(C(C(=O)NCC2CCCO2)N(C(=O)c2snc(C(N)=O)c2N)c2ccc3c(c2)OCCO3)cc1 (stereo not given)	-17.1	-0.4	0.8	16.0*	23.1*	-0.1
O=C(NCCSCc1ccco1)Nc1cccc(Cl)c1	1.0	0.8	27.2	-7.3	x	x
OC[C@@H]1CN(Cc2ccc(-c3ccccc3)cc2)C[C@H](n2cnc3c(NC4CCC4)ncnc32)O1	x	-0.4	x	17.5*	24.2*	-0.8	GFP quench dose=>67.5
O=C(Cn1cnc2ccccc21)N/N=C/c1ccccc1[N+](=O)[O-]	x	0.5	-2.7	1.2	x	x
Cc1ccc(Nc2cccc(C(F)(F)F)c2)nn1	1.2	0.7	-3.8	1.9	x	x
COc1ccc(CCNC(=O)CSc2nc(C)nc3c2c(=O)n(C)c(=O)n3C)cc1OC	3.3	-1.7	0.4	20.5*	21.3*	1.3	GFP quench dose=>67.5
CN(C(=O)c1ccc(NC(=O)Cc2ccc(NC(=O)C3CCN(C(=O)C4CC4)CC3)cc2)cc1)C1CC1	1.6	-0.2	-8.5	37.0*	34.1*	1.4	GFP quench dose=>67.6
CCCCCC[n+]1ccccc1/C=C/c1ccc(N(C)C)cc1	x	0.2	x	-31.1	x	x
CCCNC(=O)c1onc(CSc2ccccc2)c1C(=O)NCCC	5.2	0.5	-7.3	1.5	x	x
CN(C)c1ccc(C=c2c3cc([N+](=O)[O-])ccc3n3c2cc(-c2ccccc2)[n+]3C)cc1	x	-0.6	26.9	37.1*	3.8	35.0*
CN1CC2(C)OC(=O)C(Cl)=C2CC1c1ccccc1 (stereo not given)	-0.1	0.3	-9.5	6.2*	0.3	-2.4
Oc1ccc(Br)cc1-c1cc(-c2ccccc2Cl)[nH]n1	3.8	-0.2	22.2	-3.7	x	x
COc1ccc(/C=C/c2cc(C(F)(F)F)[nH]c(=O)n2)cc1OC	-36.5	-0.7	1.1	5.2	x	x
COc1cc(/C=C/C(=O)OCC(=O)c2c(N)n(C)c(=O)n(C)c2=O)ccc1OCC#N	0.3	-0.5	-13.3	-4.5	x	x
SMILES	UCH37 inh	Tb MetRS inh	ATG4B inh	Rin1-Abl PPI inh	Rin1-Abl confirm	GFP quench-1	others
COc1ccccc1C1CCN(C(=O)c2cnn(-c3ccccc3)c2C)CC1	2.8	-0.1	-11.3	-2.2	x	x
CCSc1nnc(NC(=O)CSc2nnc(CNC(=O)c3cc(OC)c(OC)c(OC)c3)o2)s1	4.5	0.1	21.9	-3.5	x	x
Cc1ccc(-c2cc(-c3ccc(C)cc3O)[nH]n2)cc1	0.6	0.0	0.7	2.6	x	x
COCCn1nnnc1CN1CCC(O)(c2cccc(C(F)(F)F)c2)CC1	0.2	-0.6	3.4	0.8	x	x
Brc1ccccc1CN1CCN(Cc2c[nH]c3ccccc23)CC1	0.4	x	-9.4	x	x	x
O=C(c1ccc2ccccc2c1)C1CCCN(C(=O)c2cccnc2)C1 (stereo not given)	-19.1	0.3	-5.6	6.9*	-4.9	0.1
COc1cccc(N(CC(=O)NCC2CCCO2)C(=O)CNS(=O)(=O)c2ccccc2)c1 (stereo not given)	4.7	-1.1	-3.1	9.8*	-1.1	-0.7
O=C(Nc1cc(N2CCOCC2)ncn1)NC1(C(F)(F)F)Oc2ccccc2O1	4.3	-1.0	-0.8	9.8*	4.2	0.2
Cc1cc(C)nc(SCC(=O)Nc2ncc(Cc3ccc(Cl)c(Cl)c3)s2)n1	4.5	-0.9	-10.1	0.5	x	x
CCCCCCCOC(=O)C1=C(C)Nc2ncnn2C1c1cccs1 (stereo not given)	3.2	-0.7	-13.2	7.5*	-1.0	-1.2
CC(C)N(C)c1ncnc2c1ncn2[C@H]1CN(Cc2ccc(Cl)cc2)C[C@@H](CO)O1	x	0.0	x	6.2*	6.3*	-1.3
Cc1nn(-c2ccccc2)c(N)c1N=O	5.2	-0.2	-7.0	-6.0	x	x
Cc1ccc(C(=O)NCC(=O)OC(C)C(=O)NC2CCCCC2C)cc1C (stereo not given)	-0.6	-0.2	-8.6	1.7	x	x
COC(=O)CN1C(=O)N/C(=C/c2ccc(OC)cc2)C1=O	3.3	-0.7	-3.6	-4.0	x	x
Oc1ccc(/C=N/Nc2cccc(Cl)n2)c(O)c1	x	-0.9	-9.5	8.1*	2.4	0.8
Cc1ccc([C@@H]2CC=C(C(=O)O)[C@H](c3ccc(C(C)(C)C)cc3)N2S(=O)(=O)c2ccc(C)cc2)cc1	8.3	-0.1	37.2	-1.5	x	x
COc1ccccc1CNC(=O)CSc1nnc2ccc(-c3cccnc3)nn12	0.2	-0.6	-1.8	12.9*	16.8*	-1.4	GFP quench dose=>67.6
CCN(CC)S(=O)(=O)c1ccc(-c2nnc(SCC(C)=O)o2)cc1	1.7	-0.6	11.5	0.4	x	x
OCC1(Cc2ccccc2C(F)(F)F)CCN(Cc2ccc3c(c2)CCO3)CC1	-1.5	-0.7	-0.9	1.2	x	x
COC(=O)C(CCCCNC(=O)c1ccc([N+](=O)[O-])cc1)NC(=O)c1ccc([N+](=O)[O-])cc1 (stereo not given)	-1.4	-0.9	0.1	0.1	x	x
